Calls of active or inactive are those of the source. The rule behind the calls is not given here.
Legend:
Homo sapiens = species: Homo sapiens; test: (§1) Inhibition of NF-kappaB in human 5.1 cells assessed as inhibition of TNFalpha-induced HIV-1-LTR activation after 6 hrs by luciferase reporter gene assay; type: cell-based
How it was run: (§2)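 Jurkat-derived 5.1 clone, stably carrying HIV-LTR-driven luciferase and maintained under G418. Cells were preincubated with compound at the indicated doses, then stimulated with TNFα for 6 h (methods give 20 ng/mL, legend 2 ng/mL). Luciferase was read from lysate. Output is % inhibition versus TNFα alone; IC50 from curve fitting.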

[1] = target: T1, Nuclear factor erythroid 2-related factor 2 (Homo sapiens) (UniProt Q16236); test: Activation of Nrf2/ARE-mediated transcription in human SK-N-SH cells after 6 hrs by luciferase reporter gene assay; type: cell-based
T1 sequence (whole entry): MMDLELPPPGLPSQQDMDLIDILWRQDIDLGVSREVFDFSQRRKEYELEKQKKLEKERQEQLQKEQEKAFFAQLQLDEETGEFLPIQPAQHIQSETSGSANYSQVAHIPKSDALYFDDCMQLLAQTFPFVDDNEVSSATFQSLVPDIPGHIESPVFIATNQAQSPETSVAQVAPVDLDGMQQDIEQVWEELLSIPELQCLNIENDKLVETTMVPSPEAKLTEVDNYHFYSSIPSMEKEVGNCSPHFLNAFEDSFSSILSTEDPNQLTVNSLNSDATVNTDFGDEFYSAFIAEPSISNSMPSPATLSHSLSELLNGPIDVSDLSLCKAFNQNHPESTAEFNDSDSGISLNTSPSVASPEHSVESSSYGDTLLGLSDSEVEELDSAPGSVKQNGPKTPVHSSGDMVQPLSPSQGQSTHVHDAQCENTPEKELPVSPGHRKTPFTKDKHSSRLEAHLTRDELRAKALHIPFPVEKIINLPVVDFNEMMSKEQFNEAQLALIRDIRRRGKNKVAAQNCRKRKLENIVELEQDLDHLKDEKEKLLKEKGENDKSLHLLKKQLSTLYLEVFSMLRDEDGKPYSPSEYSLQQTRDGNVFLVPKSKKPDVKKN
How it was run: (§3)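 SK-N-SH cells were transiently transfected with pGL3-ARE-Luc. After 24 h they were exposed to increasing concentrations of compound for 6 h. Cells were washed in PBS and lysed in Tris-phosphate pH 7.8 buffer with MgCl₂, DTT, Triton X-100 and glycerol, then luciferase activity was read in the supernatant. Output is fold induction over untreated cells; three independent experiments, mean SD, Student's t test.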

[2] = as §1; type: cell-based; how it was run: as §2
[3] = target: T1, Nuclear factor erythroid 2-related factor 2 (Homo sapiens); test: Activation of Nrf2/ARE-mediated transcription in human SK-N-SH cells at low concentration after 6 hrs by luciferase reporter gene assay; type: cell-based; how it was run: as §3
[4] = target: Mitogen-activated protein kinase; ERK1/ERK2 (Homo sapiens) (UniProt P27361+P28482); test: Inhibition of PMA-induced ERK 1/2 phosphorylation in human Jurkat cells after 30 mins by Western blotting analysis; type: cell-based
How it was run: (§4)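 Jurkat cells (10⁶/mL) were preincubated 30 min with compound, then given PMA (50 ng/mL) for 15 min. Protein was extracted in NP-40 lysis buffer with protease and phosphatase inhibitors. 30 μg per lane was run on 10% SDS-PAGE and transferred to nitrocellulose. Blots were probed for phospho- and total ERK1/2, JNK, p65 and IκBα (incl. phospho-Ser32/36), with tubulin as loading control.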

[5] = target: Transcription factor p65 (Homo sapiens) (UniProt Q04206); test: Inhibition of PMA-induced NF-kappaB p65 phosphorylation in human Jurkat cells after 30 mins by Western blotting analysis; type: cell-based; how it was run: as §4
[6] = target: Mitogen-activated protein kinase 9 (Homo sapiens) (UniProt P45984); test: Inhibition of PMA-induced JNK2 phosphorylation in human Jurkat cells after 30 mins by Western blotting analysis
[7] = test system: Human immunodeficiency virus 1; test: Antiviral activity against VSV-G protein pseudotyped human immunodeficiency virus 1 infected in human Jurkat cells assessed as inhibition of HIV-1 replication incubated 30 mins prior to infection measured after 12 hrs by luciferase reporter gene assay relative to curcumin; type: functional
[8] = Inhibition of Tat-induced HIV-1-Long terminal repeat transactivation in human Hela Tat-Luc cells after 12 hrs by luciferase reporter gene assay; type: cell-based; details: Human immunodeficiency virus 1, HeLa
How it was run: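 HeLa cells stably transfected with pLTR-Luc and pcDNA3-Tat were exposed to compound at the indicated doses, or to DRB (50 μM) as reference, for 12 h. Luciferase activity was then measured. Output is % activation relative to untreated cells; four independent experiments, mean SD, Student's t test; IC50 from curve fitting.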

Jurkat [9] = test: Cytotoxicity against human Jurkat cells after 6 hrs; type: cell-based
Jurkat [10] = test: Inhibition of PMA-induced NF-kappaB activation in human Jurkat cells assessed as inhibition of IkappaBalpha phosphorylation after 30 mins by Western blotting analysis; type: cell-based; how it was run: as §4
Jurkat [11] = test: Inhibition of PMA-induced NF-kappaB activation in human Jurkat cells assessed as inhibition of IkappaBalpha degradation after 30 mins by Western blotting analysis; type: cell-based; how it was run: as §4
[12] = target: T1, Nuclear factor erythroid 2-related factor 2 (Homo sapiens); test: Activation of Nrf2/ARE-mediated transcription in human SK-N-SH cells at high concentration after 6 hrs by luciferase reporter gene assay; type: cell-based; how it was run: as §3
SK-N-SH = test: Cytotoxicity against human SK-N-SH cells after 6 hrs; type: cell-based
HeLa = test: Cytotoxicity against human HeLa cells after 12 hrs; type: cell-based
[13] = target: Mitogen-activated protein kinase 8 (Homo sapiens) (UniProt P45983); test: Inhibition of PMA-induced JNK1 phosphorylation in human Jurkat cells after 30 mins by Western blotting analysis; type: cell-based; how it was run: as §4
[14] = test system: Human immunodeficiency virus 1; test: Antiviral activity against VSV-G protein pseudotyped human immunodeficiency virus 1 infected in human Jurkat cells assessed as inhibition of HIV-1 replication incubated 30 mins prior to infection measured after 12 hrs by luciferase reporter gene assay; type: functional, organism-based
How it was run: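 Jurkat cells at 10⁶/mL were pretreated with compounds at increasing doses for 30 min. They were then infected with VSV-G-pseudotyped pNL4-3.Luc.R⁻E⁻ (200 ng p24). Firefly luciferase was read in lysates (Tris-phosphate pH 7.8, Triton X-100) 12 h after infection. Values are % activation versus untreated infected cells (100%), given as mean ± SD of independent experiments; IC₅₀ by curve fitting.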

Chain of Transcription factor p65 (Homo sapiens) (Q04206 whole entry): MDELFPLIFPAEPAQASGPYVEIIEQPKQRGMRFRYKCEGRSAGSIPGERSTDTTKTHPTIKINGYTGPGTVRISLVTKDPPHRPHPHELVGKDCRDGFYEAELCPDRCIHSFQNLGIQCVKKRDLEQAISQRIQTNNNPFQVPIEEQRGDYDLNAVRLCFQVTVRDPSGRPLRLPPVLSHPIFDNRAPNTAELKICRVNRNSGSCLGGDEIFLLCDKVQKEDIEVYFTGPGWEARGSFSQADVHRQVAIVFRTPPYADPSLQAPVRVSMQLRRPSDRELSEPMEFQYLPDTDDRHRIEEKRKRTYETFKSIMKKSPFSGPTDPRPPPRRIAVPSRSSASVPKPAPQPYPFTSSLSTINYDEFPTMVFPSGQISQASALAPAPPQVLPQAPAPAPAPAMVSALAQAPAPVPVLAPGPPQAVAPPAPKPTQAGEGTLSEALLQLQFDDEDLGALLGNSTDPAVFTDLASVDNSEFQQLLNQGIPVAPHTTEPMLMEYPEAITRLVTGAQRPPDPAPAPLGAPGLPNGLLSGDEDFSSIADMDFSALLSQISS
Chain of Mitogen-activated protein kinase 9 (Homo sapiens) (P45984 whole entry, looked up): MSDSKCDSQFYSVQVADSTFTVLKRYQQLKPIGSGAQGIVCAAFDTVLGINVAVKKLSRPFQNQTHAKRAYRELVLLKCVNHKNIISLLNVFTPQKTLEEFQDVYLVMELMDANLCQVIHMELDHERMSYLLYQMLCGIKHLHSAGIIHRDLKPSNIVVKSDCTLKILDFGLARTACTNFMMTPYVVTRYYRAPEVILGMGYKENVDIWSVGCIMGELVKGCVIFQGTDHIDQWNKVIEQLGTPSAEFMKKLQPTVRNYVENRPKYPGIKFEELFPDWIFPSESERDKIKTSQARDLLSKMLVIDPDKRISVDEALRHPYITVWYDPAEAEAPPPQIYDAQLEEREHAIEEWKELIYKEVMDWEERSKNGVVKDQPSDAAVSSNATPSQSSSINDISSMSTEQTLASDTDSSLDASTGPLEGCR
Chain of Mitogen-activated protein kinase 8 (Homo sapiens) (P45983 whole entry): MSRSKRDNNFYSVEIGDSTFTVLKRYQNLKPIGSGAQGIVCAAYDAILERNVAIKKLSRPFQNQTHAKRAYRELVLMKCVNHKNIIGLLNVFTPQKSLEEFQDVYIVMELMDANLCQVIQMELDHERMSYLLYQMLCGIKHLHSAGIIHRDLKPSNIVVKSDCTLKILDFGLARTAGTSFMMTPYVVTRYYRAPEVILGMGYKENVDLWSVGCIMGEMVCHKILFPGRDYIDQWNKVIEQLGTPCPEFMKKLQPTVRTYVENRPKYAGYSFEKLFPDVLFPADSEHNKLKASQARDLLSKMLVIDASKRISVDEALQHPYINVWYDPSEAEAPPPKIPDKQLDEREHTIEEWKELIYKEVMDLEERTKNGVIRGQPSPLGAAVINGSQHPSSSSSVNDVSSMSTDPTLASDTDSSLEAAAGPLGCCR
Chain of Mitogen-activated protein kinase; ERK1/ERK2 (Homo sapiens) (P27361 whole entry, looked up): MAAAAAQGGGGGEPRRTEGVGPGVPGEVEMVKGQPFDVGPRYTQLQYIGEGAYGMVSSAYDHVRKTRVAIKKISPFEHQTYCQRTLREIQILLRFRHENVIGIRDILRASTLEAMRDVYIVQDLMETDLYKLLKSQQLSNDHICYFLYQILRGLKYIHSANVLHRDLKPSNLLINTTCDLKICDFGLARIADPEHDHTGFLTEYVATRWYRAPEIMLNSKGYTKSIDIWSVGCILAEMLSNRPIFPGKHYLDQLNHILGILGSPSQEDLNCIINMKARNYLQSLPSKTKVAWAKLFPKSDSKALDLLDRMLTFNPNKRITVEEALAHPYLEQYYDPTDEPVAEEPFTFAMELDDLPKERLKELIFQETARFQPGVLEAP
Chain of Mitogen-activated protein kinase; ERK1/ERK2 (Homo sapiens) (P28482 whole entry, looked up): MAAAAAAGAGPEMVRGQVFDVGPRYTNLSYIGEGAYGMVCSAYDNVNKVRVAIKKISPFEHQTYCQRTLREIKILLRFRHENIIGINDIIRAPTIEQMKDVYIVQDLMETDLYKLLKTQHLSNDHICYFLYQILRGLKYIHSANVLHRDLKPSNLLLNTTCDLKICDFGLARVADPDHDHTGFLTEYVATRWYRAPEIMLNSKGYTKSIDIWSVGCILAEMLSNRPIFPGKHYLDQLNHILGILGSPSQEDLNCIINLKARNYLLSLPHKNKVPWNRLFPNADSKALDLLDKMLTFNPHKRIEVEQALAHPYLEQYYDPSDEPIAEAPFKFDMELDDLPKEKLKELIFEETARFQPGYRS

Question: For `COc1cc(/C=C/C(=O)/C=C/c2cc(CC=C(C)C)c(O)c(OC)c2)cc(CC=C(C)C)c1O`, which inhibition (Homo sapiens) is on record?
Answer: The inhibition was “Active”.

Question: And the Activity [1]?
Answer: Its Activity is “inactive”.

Question: What does the source list for `COc1cc(/C=C/C(=O)/C=C/c2ccc(O)c(OC)c2)ccc1O`?
Answer: IC50 [2]: 4.92 µM; Activity [3]: Active; inhibition [4]: inactive; inhibition [5]: Dose-dependent effect; inhibition [6]: Dose-dependent effect; Ratio [7]: 4; IC50 [8]: 4.7 µM; Activity (Jurkat [9]): Non-toxic; inhibition (Jurkat [10]): Dose-dependent effect; inhibition (Jurkat [11]): Dose-dependent effect; Activity [12]: inactive; Activity (SK-N-SH): Non-toxic; Activity (HeLa): Non-toxic; inhibition [13]: Dose-dependent effect; Activity [14]: Active

Question: With `COc1cc(/C=C/C(=O)CC(=O)/C=C/c2ccc(O)c(OC)c2)ccc1O` [CURCUMIN] as the molecule, how does the IC50 [2] read?
Answer: The IC50 was 16.4 µM.

Question: And the Activity [1]?
Answer: The Activity was “Active”.

Question: What about the Activity [14] of the same molecule?
Answer: The Activity was “Active”.

Question: Which inhibition (Homo sapiens) does the source give for `COc1cc(CCC(=O)CC(=O)CCc2ccc(O)c(OC)c2)ccc1O` here?
Answer: Its inhibition is “Active”.

Question: And the Activity [1]?
Answer: The Activity was “inactive”.

Question: What does the source list for `COc1cc(/C=C/C(=O)CC(=O)/C=C/c2cc(CC=C(C)C)c(O)c(OC)c2)cc(CC=C(C)C)c1O`?
Answer: inhibition (Homo sapiens): inactive; Activity [1]: inactive

Question: Which inhibition (Homo sapiens) does the source give for `COc1cc(CCC(=O)CC(=O)CCc2cc(CCC(C)C)c(O)c(OC)c2)cc(CCC(C)C)c1O` here?
Answer: The inhibition was “Active”.
